Compound activity as filed in PubChem BioAssay.
SUMO1 PPI mod: modulators of human SUMO1-mediated protein-protein interactions. SUMO1 binding to a labelled peptide, TR-FRET, 1 h. inhibition, % at 20 µM. 360,000 compounds, 0.33% hits. AID 602429; in the data active = inhibition above about 37%
LMPTP inh: blocks human LMPTP phosphatase; P24666; recombinant LMPTP-A, OMFP fluorogenic substrate, fluorescence intensity; 360,000 compounds, 0.22% hits; inhibition, % at 20 µM;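 active = compounds that cut the enzyme signal by at least half of the control window in the single-dose screen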
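Assay system: LMPTP-A enzyme. Input: 0.625 nM LMPTP-A final. Probe or stimulus: 400 µM OMFP. Compound dosing: single 20 µM dose. Schedule: 50 min dark incubation at room temperature. Detection: fluorescence intensity of OMFP turnover product. Read-out: percent inhibition versus substrate-only and uninhibited controls. Benchmarks: no-enzyme low control, uninhibited high control.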
DNMT1 inh: blocks human DNA methyltransferase DNMT1 | P26358 | DNMT1 molecular beacon, Hinp1I cleavage, fluorescence | inhibition (reported as % activation of signal), % at 10 µM | 360,000 compounds, 0.83% hits; in the data active = inhibition above about 50%
STEP block: blocks human striatal-enriched tyrosine phosphatase; recombinant STEP, OMFP fluorogenic substrate, fluorescence; inhibition, % at 20 µM; 360,000 compounds, 0.25% hits; AID 588621;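 active = inhibition at 20 µM, scaled per plate between control wells, above about 37%, limit read from the data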
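material = STEP tyrosine phosphatase | reagent = fluorogenic phosphatase substrate OMFP at 25 µM final | doses = single compound dose of 20 µM, 1% DMSO final | schedule = 20 min reaction, room temperature, in the dark | measured by = fluorescence, 480/540 nm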
GRK2 aptamer HTS: human GRK2 inhibition via aptamer displacement; P25098; inhibition of aptamer binding, % at 10 µM; bead flow cytometry, FAM-aptamer displacement from GRK2; 330,000 compounds, 0.59% hits; AID 488847;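 active = inhibition of aptamer binding above 40%, roughly 3 SD of noise, on plates passing a quality check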;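 also: median bead fluorescence of bound FAM aptamer so fluorescent compounds give negative values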
Target sequence (P25098 whole entry, looked up): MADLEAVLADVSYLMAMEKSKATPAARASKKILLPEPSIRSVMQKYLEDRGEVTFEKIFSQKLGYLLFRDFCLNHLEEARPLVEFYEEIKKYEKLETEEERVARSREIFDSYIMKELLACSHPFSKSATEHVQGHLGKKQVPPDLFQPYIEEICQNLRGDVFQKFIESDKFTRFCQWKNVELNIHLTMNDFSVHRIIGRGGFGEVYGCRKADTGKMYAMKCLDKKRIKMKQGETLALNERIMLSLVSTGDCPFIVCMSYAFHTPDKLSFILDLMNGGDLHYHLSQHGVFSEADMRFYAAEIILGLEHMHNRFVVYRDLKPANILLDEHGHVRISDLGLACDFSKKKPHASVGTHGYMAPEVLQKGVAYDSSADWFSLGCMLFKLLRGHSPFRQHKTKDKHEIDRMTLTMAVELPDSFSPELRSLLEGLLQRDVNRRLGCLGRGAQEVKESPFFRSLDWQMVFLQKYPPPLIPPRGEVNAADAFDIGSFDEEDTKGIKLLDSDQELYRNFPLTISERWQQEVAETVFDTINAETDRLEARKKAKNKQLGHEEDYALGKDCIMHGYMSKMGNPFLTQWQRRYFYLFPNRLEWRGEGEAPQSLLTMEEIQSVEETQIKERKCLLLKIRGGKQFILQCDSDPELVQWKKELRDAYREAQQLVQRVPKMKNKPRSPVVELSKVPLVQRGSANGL
Scp1 inh: Scp-1 (human) phosphatase inhibition; Recombinant Scp1, phosphopeptide, malachite green phosphate absorbance; inhibition, % at 20 µM; 340,000 compounds, 0.88% hits; Q9GZU7; AID 493091;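 active = inhibition above about 50% at 20 µM, limit read from the data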
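Material – SCP-1 phosphatase catalytic domain, residues 76-261 · Buffer or medium – Acidic Tris acetate buffer with magnesium and detergent · Also added – Phospho 17-mer peptide substrate · Compound – single 20 µM dose, 1% DMSO · Times – 45 min room-temperature reaction, 5 min colour, 30 min stabiliser · Technique – Phosphate-binding colour reagent, absorbance read at 630 nm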
A number is an active result; i = inactive; nt = no result shown; ! = not active in a repeat. An excerpt weighted towards active compounds, which were near 2.1% of everything screened.

SMILES	SUMO1 PPI mod	LMPTP inh	DNMT1 inh	STEP block	GRK2 aptamer HTS	Scp1 inh
O=[N+]([O-])c1ccc(-c2ccc(/C=N/n3cnnc3)o2)c(Br)c1	i	i	i	i	i	i
Oc1ccc(Nc2nc3ccccc3nc2Nc2ccc(O)cc2)cc1	i	i	i	i	i	60.3
COC(=O)C[C@@H]1CC[C@H](NC(=O)CC2CC2)[C@@H](CO)O1	i	i	nt	nt	nt	nt
Cc1ccc(NC(=O)CSc2ncc(-c3ccccc3)n2C(=O)c2ccccc2)cc1	i	i	i	i	i	i
Cc1ccc(/C=N/NC(=O)c2cc3c(s2)CCCC3)o1	i	i	i	i	i	i
CN(C)c1ccc(C=c2c3ccccc3n3c2cc(-c2ccccc2)[n+]3C)cc1	i	89	i	i	nt	i
CCOC(=O)c1c(C)nc2sc3c(c2c1-c1ccc(OC)cc1)NC(c1ccccc1)NC3=O (stereo not given)	46.6	i	i	i	i	i
CN(C)c1ccc(C=c2c3ccccc3n3c2c2c([n+]3C)CCCC2)cc1	i	53	i	i	nt	i
Cn1nc(-c2ccccn2)nc2c(=O)n(C)c(=O)nc1-2	i	67.7	98.0	67.4	i	i
CCOc1ccc(C(=O)COC(=O)Cc2n[nH]c(=O)c3ccccc23)cc1	48.4	i	i	i	i	i
N#Cc1c(N2CCCC(O)C2)nc(N)c2c(N)nc3c(c12)CC(=O)N3C12CC3CC(CC(C3)C1)C2 (stereo not given)	56	49	84	i	i	i
O=C(Nc1ccc(C2=NCCN2)cc1)c1ccc(C(=O)Nc2ccc(C3=NCCN3)cc2)c(Cl)c1	87	59	i	i	i	i
C=Cc1c(C)c2cc3[nH]c(cc4nc(cc5nc(cc1[nH]2)C(C)=C5CCC(=O)O)C(CCC(=O)O)=C4C)c(C)c3C=C	111.7!	i	79.4	i	i	63.6!
COc1ccc(CNC(=O)CN(C(=O)c2csnn2)c2cccc(C(C)=O)c2)cc1	i	i	i	i	i	i
CN(C)c1ccc(Sc2ccc3nc(N)nc(N)c3c2)cc1	i	51.1	i	i	nt	nt
O=C(O)c1cc(O)c2c(c1)[C@@H]([C@H]1c3cc(C(=O)O)cc(O)c3C(=O)c3c(O[C@@H]4O[C@H](CO)[C@@H](O)[C@H](O)[C@H]4O)cccc31)c1cccc(OC3O[C@H](CO)[C@@H](O)[C@H](O)[C@H]3O)c1C2=O (stereo not given in full)	119.3	92.4	97.8	97.6	97.0	92.4
O=C1N=c2ccccc2=C1c1sc(Nc2ccc(O)cc2)nc1O	i	75.6	i	42.0	nt	80.0
CC(C)S(=O)(=O)c1csc(C(=O)Nc2ccc(F)cc2)c1N	i	i	i	i	i	91.6
CCCOc1ccc(F)cc1-c1cc(C(=O)NCc2cccc(C(F)(F)F)c2)[nH]n1	i	i	i	i	nt	nt
O=C(/C=C/c1ccco1)Nc1cc(Cl)ccc1C(=O)O	i	i	i	i	i	i
CNc1ccc(-c2cccc(C#N)c2)cn1	i	i	i	i	nt	nt
Cc1cc(-c2csc(NCc3ccccc3)n2)c(C)n1C	i	i	75.3	i	nt	i
CCN(CC)C(=O)c1cccc(-c2csc(C(C)(O)c3ccc(F)c(F)c3)n2)c1 (stereo not given)	i	i	i	i	nt	nt
N#C/C(=C\c1ccc(OCc2ccccc2)cc1)C(=O)Nc1ccc(C(=O)O)cc1	nt	nt	nt	nt	i	85.5
CCOC(=O)Cc1cnc(NC(=O)CSc2nc(C)c(CC)c(=O)[nH]2)s1	i	i	i	i	i	i
SMILES	SUMO1 PPI mod	LMPTP inh	DNMT1 inh	STEP block	GRK2 aptamer HTS	Scp1 inh
CC1=C(C#N)C(=O)NC(=O)/C1=C\c1ccc(-c2cc(C)c(C)cc2[N+](=O)[O-])o1	i	i	i	i	nt	78
COCCN(C(=O)COC(=O)COc1ccc2c(c1)CCC2)c1c(N)n(Cc2ccccc2)c(=O)[nH]c1=O	i	i	i	i	i	i
O=C1N/C(=C/c2cccn2-c2ccc(F)cc2)C(=O)N1Cc1ccccc1	i	i	i	i	i	i
O=C1C(=Cc2ccc(Br)o2)C(=O)c2ccccc21	103.2	78.4	108.3	95.8	i	65.5
COc1cc([C@H]2c3[nH]c4ccccc4c3C[C@H]3C(=O)N4[C@@H](c5cc(OC)c(OC)c(OC)c5)c5[nH]c6ccccc6c5C[C@H]4C(=O)N23)cc(OC)c1OC	i	i	52	i	i	i
CCN1C(=O)[C@@H]2Cc3c([nH]c4ccccc34)C(c3cc(OC)c(OC)c(OC)c3)N2C1=S (stereo not given in full)	i	i	i	i	i	i
COc1ccc(N=Cc2cc(Cc3ccccc3Cl)cc([N+](=O)[O-])c2O)cc1OC	i	i	i	i	i	67.2
CCOc1ccc2nc(N/C(N)=N/C(=S)Nc3ccc(C)c(C)c3)nc(C)c2c1	i	i	i	i	94.0	i
COc1ccc(-c2c(C(C)=O)c(C)nc3sc4c(c23)NC(c2ccccc2)NC4=O)cc1 (stereo not given)	39.9	i	i	i	i	i
Cc1nn(Cc2ccc(Cl)cc2)c(C)c1NC(=O)c1cc(-c2ccc3c(c2)OCO3)on1	i	i	i	i	i	i
COc1cc2oc3ccccc3c(=O)c2cc1OC	i	i	i	i	86	i
Nc1cc2c(cc1Cl)-c1ccc([N+](=O)[O-])cc1C2=NO	i	i	i	i	nt	i
Cc1cc(C)cc(NC(=O)NN2C(C)CCCC2C)c1 (stereo not given)	54.4	i	i	i	100.0	i
NC1=NC(=O)C(=Cc2ccccc2)S1	i	i	i	i	nt	i
COc1ccc(/C=N\NC(=O)c2cc3c(ccc4ccccc43)o2)cc1O	67.9	i	i	i	i	i
Cc1ccc(NC(=O)C2CCN(S(=O)(=O)c3cnc[nH]3)CC2)cc1C	i	i	i	i	i	i
COc1ccc(S(=O)(=O)N2CCC(C(=O)NC3CCCCC3)CC2)cc1OC	i	i	i	i	i	i
CN(C)c1ccc(C=c2c3cc([N+](=O)[O-])ccc3n3c2cc(-c2ccccc2)[n+]3C)cc1	59	68	i	i	nt	i
O=C(Nc1nccs1)c1ccc(CSc2ccccc2)o1	i	49	i	i	i	i
COc1cc(CNc2ncnc3c2ncn3[C@H]2CN(Cc3ccco3)C[C@@H](CO)O2)cc(OC)c1OC	i	i	i	i	nt	nt
CN(C)c1ccc(C=c2c3ccccc3n3c2cc(-c2ccc(Cl)cc2)[n+]3C)cc1	i	52	i	i	nt	i
CN(C)c1ccc(/C=C2\CCC/C(=C\c3ccccc3)C2=O)cc1	i	i	i	i	i	i
COc1ccc(/C=C(\C#N)C(=O)NCCc2ccccc2)cc1OCc1ccccc1	i	i	i	i	i	i
Cc1cc2occ(CC(=O)N(C)CC(=O)Nc3ccccc3C(F)(F)F)c2cc1C	i	i	i	i	i	i
CCOc1ccc(NC(=O)c2ccc(CNc3c(NC4CCCCC4)c(=O)c3=O)cc2)cc1	i	i	55.7	i	i	i
